Active and inactive are the calls of the source.
Assays:
[1] = Clearance in rat hepatic microsomes at 2 uM measured up to 60 mins in presence of NADPH generating system by LC-MS/MS analysis; assay type: ADME, Microsome; settings: liver microsomes
[2] = Half life in Beagle dog at 0.25 mg/kg, iv administered as 30 mins infusion by HPLC-MS analysis; assay type: ADME, organism-based, Canis lupus familiaris; settings: in vivo
Summary of the method: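 30-min intravenous infusion: Sprague Dawley rats 1 mg/kg, beagle dogs 0.25 mg/kg, cynomolgus monkeys 0.1 mg/kg; n = 3 per species, reported as mean ± SD.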

[3] = Cmax in cynomolgus monkey at 3 mg/kg, po administered via gavage by HPLC-MS analysis; assay type: ADME, organism-based, Macaca fascicularis; design: route oral, dose 3 mg/kg; settings: in vivo
Summary of the method: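 Oral dosing in 2% ethanol/40% PEG 300/58% 0.01N HCl: Sprague Dawley rats 5 mg/kg, beagle dogs 0.5 mg/kg, cynomolgus monkeys 3 mg/kg.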

[4] = Drug metabolism in human hepatocytes assessed as glucuronidation; assay type: ADME, cell-based, Hepatocyte
[5] = Drug excretion in bile duct-cannulated Sprague-Dawley rat urine; assay type: ADME; settings: in vivo
[6] = target: T1, C-type lectin domain family 4 member E (Homo sapiens) (UniProt Q9ULY5); assay: Agonist activity at human Mincle receptor up to 10 uM; settings: dose microM <=10
T1 sequence (whole entry): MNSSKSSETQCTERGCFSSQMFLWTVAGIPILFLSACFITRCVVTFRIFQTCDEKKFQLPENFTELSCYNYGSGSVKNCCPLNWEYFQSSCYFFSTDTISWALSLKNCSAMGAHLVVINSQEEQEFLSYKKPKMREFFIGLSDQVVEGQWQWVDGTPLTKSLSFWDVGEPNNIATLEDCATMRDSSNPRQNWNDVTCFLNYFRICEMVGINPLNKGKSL

[7] = target: T2, Toll-like receptor 7 (Homo sapiens) (UniProt Q9NYK1); assay: Agonist activity at human TLR7 expressed in HEK293 cells assessed as increase in NF-kappaB activation incubated for 24 hrs by quanti-blue SEAP reporter gene assay; assay type: cell-based; settings: filed as agonist
T2 sequence (whole entry): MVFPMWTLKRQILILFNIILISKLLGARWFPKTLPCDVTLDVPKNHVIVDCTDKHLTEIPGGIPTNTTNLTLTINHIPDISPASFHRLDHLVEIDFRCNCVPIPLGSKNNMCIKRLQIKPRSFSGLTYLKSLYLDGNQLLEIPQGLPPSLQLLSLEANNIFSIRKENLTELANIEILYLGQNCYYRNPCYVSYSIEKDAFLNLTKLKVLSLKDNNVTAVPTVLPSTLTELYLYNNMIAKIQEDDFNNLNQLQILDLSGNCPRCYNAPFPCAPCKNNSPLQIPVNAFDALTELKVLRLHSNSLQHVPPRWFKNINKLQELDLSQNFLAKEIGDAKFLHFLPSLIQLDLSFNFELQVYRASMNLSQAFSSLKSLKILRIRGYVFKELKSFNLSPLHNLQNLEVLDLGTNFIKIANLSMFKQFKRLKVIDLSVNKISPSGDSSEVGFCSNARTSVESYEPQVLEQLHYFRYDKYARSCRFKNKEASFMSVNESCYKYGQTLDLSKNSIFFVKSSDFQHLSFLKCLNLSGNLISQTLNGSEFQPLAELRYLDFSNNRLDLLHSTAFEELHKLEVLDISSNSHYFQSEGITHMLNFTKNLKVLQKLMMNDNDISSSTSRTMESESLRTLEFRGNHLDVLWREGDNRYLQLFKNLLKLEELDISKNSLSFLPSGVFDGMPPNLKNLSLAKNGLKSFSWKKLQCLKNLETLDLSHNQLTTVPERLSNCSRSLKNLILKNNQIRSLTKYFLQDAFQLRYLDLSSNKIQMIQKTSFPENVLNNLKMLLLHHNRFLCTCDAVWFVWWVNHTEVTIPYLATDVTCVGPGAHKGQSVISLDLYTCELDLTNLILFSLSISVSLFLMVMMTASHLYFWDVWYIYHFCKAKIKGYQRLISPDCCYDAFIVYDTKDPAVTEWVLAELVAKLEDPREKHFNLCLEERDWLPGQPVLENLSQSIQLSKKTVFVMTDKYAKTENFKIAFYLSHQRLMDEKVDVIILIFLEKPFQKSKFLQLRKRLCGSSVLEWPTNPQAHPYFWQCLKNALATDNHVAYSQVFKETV
Summary of the method: (§1)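 HEK293 cells stably expressing individual human TLRs or other innate immune receptors, used as reporter gene assays. Minimum effective concentration defined as the level giving a 3-fold rise over background.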

[8] = target: T3, Nucleotide-binding oligomerization domain-containing protein 1 (Homo sapiens) (UniProt Q9Y239); assay: Agonist activity at human NOD1 expressed in HEK293 cells assessed as increase in NF-kappaB activation up to 10 uM incubated for 24 hrs by quanti-blue SEAP reporter gene assay; assay type: cell-based; settings: dose microM <=10, time 24.0 hrs; summary of the method: as §1
T3 sequence (whole entry): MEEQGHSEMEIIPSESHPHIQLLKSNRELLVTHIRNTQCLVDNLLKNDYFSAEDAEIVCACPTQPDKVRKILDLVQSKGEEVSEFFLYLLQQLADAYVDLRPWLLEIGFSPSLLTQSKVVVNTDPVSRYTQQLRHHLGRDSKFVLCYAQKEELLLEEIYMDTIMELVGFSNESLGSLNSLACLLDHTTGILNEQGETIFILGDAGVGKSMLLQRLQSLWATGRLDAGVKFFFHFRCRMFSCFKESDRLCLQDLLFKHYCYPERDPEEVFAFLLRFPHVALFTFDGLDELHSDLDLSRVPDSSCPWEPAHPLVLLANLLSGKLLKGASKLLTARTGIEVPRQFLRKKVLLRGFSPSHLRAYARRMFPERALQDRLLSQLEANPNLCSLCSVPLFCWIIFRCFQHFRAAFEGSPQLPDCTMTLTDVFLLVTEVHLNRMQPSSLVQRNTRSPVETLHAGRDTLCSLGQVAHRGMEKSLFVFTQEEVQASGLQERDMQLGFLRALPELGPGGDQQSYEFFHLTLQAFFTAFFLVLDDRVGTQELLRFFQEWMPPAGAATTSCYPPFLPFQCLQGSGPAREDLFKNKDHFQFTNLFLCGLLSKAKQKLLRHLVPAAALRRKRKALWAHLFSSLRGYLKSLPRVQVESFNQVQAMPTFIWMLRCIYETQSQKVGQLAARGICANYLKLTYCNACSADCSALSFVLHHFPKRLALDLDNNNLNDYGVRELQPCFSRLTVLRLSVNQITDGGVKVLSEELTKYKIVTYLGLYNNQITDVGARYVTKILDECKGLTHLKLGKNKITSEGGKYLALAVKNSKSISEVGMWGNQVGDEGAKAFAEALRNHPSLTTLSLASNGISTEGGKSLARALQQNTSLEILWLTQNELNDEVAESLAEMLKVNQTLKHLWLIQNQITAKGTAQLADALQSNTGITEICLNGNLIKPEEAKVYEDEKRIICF

[9] = Drug metabolism in human hepatocytes assessed as hydroxyl oxidation to the acid; assay type: ADME, cell-based, Hepatocyte
[10] = Immunomodulatory activity in human primary hepatocytes infected with HBV assessed as stimulation of CD8+T cell response to virus by measuring decrease in HBeAg production treated with media from PBMC stimulated with 10 nM compound for 10 days relative to control; assay type: functional; design: scale not given: the % may be the effect or the level left; settings: time 10 day

Which CLhep predicted at 2 µM [1] does the source give for `CCCC[C@](C)(CO)Nc1nc(N)nc2cc(F)cnc12` [SELGANTOLIMOD] here?
Its CLhep predicted at 2 µM is 50 mL/min/kg.

What about the half-life [2] of the same compound?
The half-life was 1.32 h.

And the Cmax [3]?
The Cmax was 1.2 nM.

What about the Drug metabolism [4] of the same compound?
Its Drug metabolism is “Metabolite_Detected”.

What about the Drug excretion [5] of the same compound?
Its Drug excretion is “Active”.

And the Activity [6]?
Its Activity is “inactive”.

What about the MEC [7] of the same compound?
Its MEC is 5.2 µM.

What about the Activity [8] of the same compound?
Its Activity is “inactive”.

And the Drug metabolism [9]?
Its Drug metabolism is “Metabolite_Detected”.

What about the Activity [10] of the same compound?
Its Activity is >50%.

Reference: ChEMBL document CHEMBL4725242, “Discovery of GS-9688 (Selgantolimod) as a Potent and Selective Oral Toll-Like Receptor 8 Agonist for the Treatment of Chronic Hepatitis B” (J Med Chem, 2020)
